Measurements published in ChEMBL document CHEMBL4219033, “Anticancer activity profiling of parthenolide analogs generated via P450-mediated chemoenzymatic synthesis” (2018).

What was measured:
Format in all cases: functional
[1] = tested on: Jurkat; assay: Cytotoxicity against human Jurkat cells assessed as cell viability at 2 uM after 24 hrs by MTT assay relative to control; conditions: read-out: Activity
Outline: (§1)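 Suspension lines grown in α-MEM plus 10% FBS and penicillin-streptomycin, 37 °C, 5% CO2. Seeded at 30,000 cells/well in phenol-red-free α-MEM and rested 15 h. Exposed to 10 µM, or 2 µM in the lower-dose repeat, at 1% DMSO final for 24 h. 5 mg/ml MTT added directly for 3 h at 37 °C. Plates spun, formazan dissolved in DMSO, OD read at 550 nm. Viability relative to vehicle.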

[2] = tested on: JeKo-1; assay: Cytotoxicity against human JeKo1 cells assessed as cell viability at 2 uM after 24 hrs by MTT assay relative to control; conditions: JeKo-1, 24 h, read-out: Activity; outline: as §1
[3] = tested on: Jurkat; assay: Cytotoxicity against human Jurkat cells assessed as cell viability at 10 uM after 24 hrs by MTT assay relative to control; conditions: read-out: Activity; outline: as §1
[4] = tested on: JeKo-1; assay: Cytotoxicity against human JeKo1 cells assessed as cell viability at 10 uM after 24 hrs by MTT assay relative to control; conditions: JeKo-1, 24 h, read-out: Activity; outline: as §1
[5] = tested on: HeLa; assay: Cytotoxicity against human HeLa cells assessed as cell viability at 10 uM after 24 hrs by MTT assay relative to control; conditions: read-out: Activity
Outline: (§2)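 Adherent lines in DMEM plus 10% FBS and penicillin-streptomycin, 37 °C, 5% CO2, lifted with Accutase. Seeded at 500–10,000 cells/well and rested 15 h. Compounds from 10 mM DMSO stocks dosed at 10 µM final, 1% DMSO final, n = 5, for 24 h. Medium then swapped for 1 mg/ml MTT in phenol-red-free medium for 3 h at 37 °C. Formazan dissolved in DMSO, OD read at 550 nm. Viability normalised to 1% DMSO vehicle control.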

[6] = tested on: A549; assay: Cytotoxicity against human A549 cells assessed as cell viability at 10 uM after 24 hrs by MTT assay relative to control; conditions: A549, 24 h, read-out: Activity; outline: as §2
[7] = tested on: HCT-116; assay: Cytotoxicity against human HCT116 cells assessed as cell viability at 10 uM after 24 hrs by MTT assay relative to control; conditions: HCT-116, 24 h, read-out: Activity; outline: as §2
[8] = tested on: SJSA-1; assay: Cytotoxicity against human SJSA1 cells assessed as cell viability at 10 uM after 24 hrs by MTT assay relative to control; conditions: SJSA-1, 24 h, read-out: Activity; outline: as §2
[9] = tested on: SK-N-MC; assay: Cytotoxicity against human SK-N-MC cells assessed as cell viability at 10 uM after 24 hrs by MTT assay relative to control; conditions: read-out: Activity; outline: as §2
[10] = tested on: PC-3; assay: Cytotoxicity against human PC3 cells assessed as cell viability at 10 uM after 24 hrs by MTT assay relative to control; conditions: PC-3, 24 h, read-out: Activity; outline: as §2
[11] = tested on: MDA-MB-231; assay: Cytotoxicity against human MDA-MB-231 cells assessed as cell viability at 10 uM after 24 hrs by MTT assay relative to control; conditions: MDA-MB-231, 24 h, read-out: Activity; outline: as §2
[12] = tested on: SK-MEL-2; assay: Cytotoxicity against human SK-MEL-2 cells assessed as cell viability at 10 uM after 24 hrs by MTT assay relative to control; conditions: SK-MEL-2, 24 h, read-out: Activity; outline: as §2

Row | SMILES | viability at 2 µM [1] | viability at 2 µM [2] | viability at 10 µM [3] | viability at 10 µM [4] | viability at 10 µM [5] | viability at 10 µM [6] | viability at 10 µM [7] | viability at 10 µM [8] | viability at 10 µM [9] | viability at 10 µM [10] | viability at 10 µM [11] | viability at 10 µM [12]
1 | C=C1C(=O)O[C@@H]2[C@H]3O[C@]3(C)CC/C=C(/COC(=O)c3ccc(C(F)(F)F)cc3)CC[C@@H]12 | 92.4% | 95.9% | 0% | -1.6% | 63.9% | 94.1% | 27.3% | 73.6% | 67.8% | 69.3% | 75.5% | 85.4%
2 | C=C1C(=O)O[C@@H]2[C@H]3O[C@]3(C)CC/C=C(/COC(C(=O)OCC)c3ccc(C(F)(F)F)cc3)CC[C@@H]12 (stereo partly drawn) | 90.2% | 89.3% | 29.3% | 26.4% | 89.6% | 74.8% | 77.5% | 100% | 96.9% | 87.2% | 96.3% | 89.8%
3 | C=C1C(=O)O[C@@H]2[C@H]3O[C@]3(C)CC/C=C(/COC(C(=O)OCC)c3ccccc3)CC[C@@H]12 (stereo partly drawn) | 87.8% | 88.6% | 18.3% | 16.5% | 85.1% | 59.1% | 76.7% | 100% | 98% | 85.8% | 98.8% | 81.2%
4 | C=C1C(=O)O[C@@H]2[C@H]3O[C@]3(C)CC/C=C(/C)[C@@H](OC(=O)Nc3ccc([N+](=O)[O-])cc3)C[C@@H]12 | 78.9% | 84.1% | 0.2% | 0% | 78% | 83.3% | 38% | 100% | 92.4% | 94.1% | 98.6% | 75.2%
5 | C=C1C(=O)O[C@@H]2[C@H]3O[C@]3(C)CC/C=C(/COC(=O)c3ccc4ccccc4c3)CC[C@@H]12 | 97.9% | 89.2% | 75.7% | 63.2% | 75% | 84.5% | 100% | 98.3% | 104% | 81.9% | 100% | 73.6%
6 | C=C1C(=O)O[C@@H]2[C@H]3O[C@]3(C)CC/C=C(/COCc3ccccc3)CC[C@@H]12 | 91% | 100% | 6% | 5% | 74.8% | 99.3% | 96.3% | 99.4% | 75.3% | 94.7% | 100% | 84.2%
7 | C=C1C(=O)O[C@@H]2[C@H]3O[C@]3(C)CC/C=C(/COC(=O)Nc3ccccc3)CC[C@@H]12 | 89.2% | 100% | 0% | 16.6% | 74.2% | 60.3% | 45.9% | 100% | 102% | 85.3% | 97.1% | 80.5%
8 | C=C1C(=O)O[C@@H]2[C@H]3O[C@]3(C)CC/C=C(/C)[C@@H](OC(=O)Nc3cccc4ccccc34)C[C@@H]12 | 93.3% | 97.6% | 84% | 75.7% | 88.8% | 95.8% | 100% | 100% | 96.8% | 83.4% | 100% | 98.7%
9 | C=C1C(=O)O[C@@H]2[C@H]3O[C@]3(C)CC/C=C(/C)[C@@H](OC(C(=O)OCC)c3ccc(C(F)(F)F)cc3)C[C@@H]12 (stereo partly drawn) | 80.6% | 76.3% | 0% | -1.4% | 67.1% | 70.4% | 20% | 100% | 69.8% | 60.4% | 77.6% | 71.2%
